Test results reported in ChEMBL document CHEMBL1139364, “Codrugs linking L-dopa and sulfur-containing antioxidants: new pharmacological tools against Parkinson's disease” (J Med Chem, 2009).
Values after ≈ are worked out from the molar mass of the structure shown. Active and inactive are the calls of the source. The calls are words filed in the database; no cut-off is given here. Where a SMILES comes first, the peptide text is derived from it. [ ]: non-standard residue; d: D form. Dopa = N[C@@H](Cc1ccc(O)c(O)c1)C(=O)O

Experiments:
[1] = Partition coefficient, log K pf the compound; type: physicochemical; details: octanol/water
Outline: (§1)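 Partition between n-octanol and phosphate buffer pH 7.4 by saturated shake-flask method; compound concentration in phases measured by HPLC with UV diode-array detection.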

Rattus norvegicus [2] = assay: Effect on behavioral changes in icv dosed Wistar rat assessed as decrease in rearing episodes after 1.5 hrs by open-field studies compared to L-dopa; type: functional, organism-based
Rattus norvegicus [3] = assay: AUMC in Sprague-Dawley rat assessed as L-dopa level at 0.332 mmol/kg, po; type: ADME, organism-based; details: in vivo
Outline: (§2)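 Male Sprague–Dawley rats dosed orally at 0.332 mmol/kg; plasma L-dopa followed over time; noncompartmental parameters (Cmax, Tmax, AUC, AUMC, MRT) derived from plasma concentration profiles; data mean ± SE.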

Rattus norvegicus [4] = assay: Effect on behavioral changes in icv dosed Wistar rat assessed as increase in rearing episodes after 3 days by open-field studies; type: functional, organism-based
[5] = Solubility in water; type: physicochemical
Outline: (§3)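 Solubility in water and in buffers at pH 1.3, 5.0 and 7.4 via shake-flask approach; concentration determined by HPLC with UV diode-array detection.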

[6] = Solubility at 50 mg in phosphate buffer at pH 1.3; type: physicochemical; outline: as §3
Rattus norvegicus [7] = assay: Effect on behavioral changes in icv dosed Wistar rat assessed as increase in spontaneous locomotory activity after 3 days by open-field studies; type: functional, organism-based
Rattus norvegicus [8] = assay: Tmax in Sprague-Dawley rat assessed as L-dopa level at 0.332 mmol/kg, po; type: ADME, organism-based; details: in vivo; outline: as §2
[9] = Plasma concentration in Sprague-Dawley rat after 8 hrs; type: ADME, organism-based
Outline: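 Male Sprague–Dawley rats given 0.332 mmol/kg orally; plasma L-dopa measured over time, including at 8 h; mean ± SE.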

[10] = Solubility at 50 mg in phosphate buffer at pH 7.4; type: physicochemical; outline: as §3
Rattus norvegicus [11] = assay: Effect on behavioral changes in icv dosed Wistar rat assessed as increase in grooming activity after 3 days by open-field studies; type: functional, organism-based
[12] = Stability in human plasma assessed as half life; type: ADME, cell-free
Outline: (§4)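 Conversion to L-dopa at 37 °C in rat or human plasma diluted to 80% with isotonic sodium phosphate buffer pH 7.4; residual compound followed over time; pseudo-first-order constants from log residual vs time slope, giving half-life.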

Rattus norvegicus [13] = assay: Antiparkinson activity in po dosed rat striatum assessed as L-dopa levels per mg of tissue after 6 hrs
Rattus norvegicus [14] = assay: Mean residence time in Sprague-Dawley rat assessed as L-dopa level at 0.332 mmol/kg, po; type: ADME, organism-based; details: in vivo; outline: as §2
Rattus norvegicus [15] = assay: Sedative activity in icv dosed Wistar rat assessed as reduction of explorative activity; type: functional, organism-based
[16] = Lipophilicity, log P pf the compound at pH 7.4 by saturated shake-flask method; type: physicochemical; details: buffer; outline: as §1
Rattus norvegicus [17] = assay: Antiparkinson activity in Wistar rat striatum assessed as L-dopa levels per mg of tissue at 1 umol/kg, icv after 1 week; type: functional
Outline: (§5)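 Rats dosed icv for 1 week at 1 µmol/kg; striatal L-dopa and dopamine quantified by HPLC with electrochemical detection; three experiments, mean with standard error.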

Rattus norvegicus [18] = assay: Cmax in Sprague-Dawley rat assessed as L-dopa level at 0.332 mmol/kg, po; type: ADME, organism-based; design: dose 0.332 mmol/kg, route oral; details: in vivo; outline: as §2
[19] = Antioxidant activity against luminol-induced peroxide radicals by chemiluminescence assay; type: functional
Outline: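 Chemiluminescence assay with luminol used to measure hydrogen peroxide level.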

[20] = Stability assessed as half life in hydrochloric acid buffer at pH 1.3; type: physicochemical
Outline: (§6)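 Incubation at 37 °C in simulated gastric fluid (pH 1.3) or isotonic sodium phosphate buffer (pH 7.4); loss of parent monitored by HPLC UV-DAD; pseudo-first-order rate constants from slope of log residual compound vs time, giving half-life.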

[21] = Stability assessed as half life in isotonic sodium phosphate buffer at pH 7.4; type: physicochemical; outline: as §6
[22] = Stability in rat plasma assessed as half life; type: ADME, cell-free; outline: as §4
Rattus norvegicus [23] = assay: AUC in Sprague-Dawley rat assessed as L-dopa level at 0.332 mmol/kg, po; type: ADME, organism-based, Plasma; details: in vivo; outline: as §2
Rattus norvegicus [24] = assay: Effect on behavioral changes in po dosed Wistar rat assessed as decrease in spontaneous locomotory activity after 1.5 hrs by open-field studies compared to L-dopa
[25] = Antioxidant activity against lucigenin-induced super oxide radicals by chemiluminescence assay; type: functional
Outline: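 Chemiluminescence assay; superoxide anions generated by xanthine/xanthine oxidase system, signal amplified with lucigenin.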

Rattus norvegicus [26] = assay: Antiparkinson activity in Wistar rat striatum assessed as dopamine levels per mg of tissue at 1 umol/kg, icv after 1 week; type: functional; outline: as §5
Rattus norvegicus [27] = assay: Effect on behavioral changes in icv dosed Wistar rat assessed as anxiety-like behavior by open-field studies; type: functional, organism-based
[28] = Solubility at 50 mg in phosphate buffer at pH 5.0; type: physicochemical; outline: as §3
Rattus norvegicus [29] = assay: Effect on behavioral changes in po dosed Wistar rat assessed as decrease in grooming activity after 1.5 hrs by open-field studies compared to L-dopa

Structure (SMILES) | log K [1] | Activity (Rattus norvegicus [2]) | AUMC (Rattus norvegicus [3]) | solubility [5] | solubility [6] | Tmax (Rattus norvegicus [8]) | solubility [10] | half-life [12] | MRT (Rattus norvegicus [14]) | Cmax (Rattus norvegicus [18]) | Activity [19] | half-life [20] | half-life [21] | half-life [22] | AUC (Rattus norvegicus [23]) | Activity (Rattus norvegicus [24]) | Activity [25] | Activity (Rattus norvegicus [27]) | solubility [28] | Activity (Rattus norvegicus [29]) | further results
COC(=O)[C@H](Cc1ccc(O)c(O)c1)NC(=O)[C@H](CCSC)NC(C)=O (Ac-Met-[Dopa]-OMe) | -0.22 | Active | 12319.3 ug/ml.hr'2 | 101 µg/mL (≈ 262 µM) | 154 µg/mL (≈ 401 µM) | 4.22 h | 174 µg/mL (≈ 453 µM) | 5.25 h | 7.58 h | 62870 ng/mL | Active | 296 h | 30.2 h | 1.92 h | 1624.91 ug/hr.ml | Active | Active | Active | 237 µg/mL (≈ 618 µM) | Active | Activity (Rattus norvegicus [4]): Active; Activity (Rattus norvegicus [7]): Active; concentration at 8 h [9]: 53000 ng/mL; Activity (Rattus norvegicus [11]): Active; Activity (Rattus norvegicus [13]): 18 pmol/mg; Activity (Rattus norvegicus [15]): Active; logD [16]: 0.38; Activity (Rattus norvegicus [17]): 4.03 pmol/mg; Activity (Rattus norvegicus [26]): 0.09 pmol/mg
COC(=O)[C@H](Cc1ccc(O)c(O)c1)NC(=O)[C@H](CS)NC(=O)[C@@H](CS)NC(C)=O | -0.11 | Active | 3608.38 ug/ml.hr'2 | 15 µg/mL (≈ 32.6 µM) | 20 µg/mL (≈ 43.5 µM) | 1.55 h | 9.08 µg/mL (≈ 19.8 µM) | 3.39 h | 8.35 h | 16310 ng/mL | Active | 293 h | 48.5 h | 0.93 h | 432.2 ug/hr.ml | Active | Active | Active | 15.1 µg/mL (≈ 32.7 µM) | Active | logD [16]: -0.14
COC(=O)[C@H](Cc1ccc(O)c(O)c1)NC(=O)[C@H](CS)NC(C)=O (Ac-Cys-[Dopa]-OMe) | -0.3 | Active | 1673.2 ug/ml.hr'2 | 210 µg/mL (≈ 590 µM) | 208 µg/mL (≈ 584 µM) | 4.05 h | 201 µg/mL (≈ 563 µM) | 1.16 h | 9.34 h | 6910 ng/mL | Active | 301 h | 46.2 h | 0.78 h | 179.06 ug/hr.ml | Active | Active | – | 228 µg/mL (≈ 639 µM) | Active | –
COC(=O)[C@H](CS)NC(=O)[C@H](Cc1ccc(O)c(O)c1)NC(C)=O (Ac-[Dopa]-Cys-OMe) | -0.26 | Active | 1053.36 ug/ml.hr'2 | 154 µg/mL (≈ 431 µM) | 147 µg/mL (≈ 414 µM) | 4.11 h | 159 µg/mL (≈ 447 µM) | 1.09 h | 9.52 h | 6190 ng/mL | Active | 291 h | 48 h | 0.61 h | 110.62 ug/hr.ml | Active | Active | Active | 152 µg/mL (≈ 426 µM) | Active | –
COC(=O)[C@H](CCSC)NC(=O)[C@H](Cc1ccc(O)c(O)c1)NC(C)=O (Ac-[Dopa]-Met-OMe) | -0.25 | Active | 6844.84 ug/ml.hr'2 | 103 µg/mL (≈ 268 µM) | 256 µg/mL (≈ 665 µM) | 2.25 h | 101 µg/mL (≈ 262 µM) | 4.39 h | 6.96 h | 51070 ng/mL | Active | 292 h | 26.9 h | 1.55 h | 984.01 ug/hr.ml | Active | Active | Active | 247 µg/mL (≈ 642 µM) | Active | Activity (Rattus norvegicus [4]): Active; Activity (Rattus norvegicus [7]): Active; Activity (Rattus norvegicus [11]): Active; Activity (Rattus norvegicus [13]): 8 pmol/mg; Activity (Rattus norvegicus [15]): Active; logD [16]: -0.19; Activity (Rattus norvegicus [17]): 2.13 pmol/mg; Activity (Rattus norvegicus [26]): 0.22 pmol/mg
N[C@@H](Cc1ccc(O)c(O)c1)C(=O)O [LEVODOPA] | – | – | 1053.92 ug/ml.hr'2 | – | – | 1.03 h | – | – | 8.95 h | 5630 ng/mL | – | – | – | – | 117.73 ug/hr.ml | – | – | – | – | – | Activity (Rattus norvegicus [17]): 3.36 pmol/mg; Activity (Rattus norvegicus [26]): 0.07 pmol/mg
COC(=O)[C@H](Cc1ccc(O)c(O)c1)NC(=O)[C@H](CS)NC(=O)C(C)(C)S | 0.2 | Active | 4056.32 ug/ml.hr'2 | 14.3 µg/mL (≈ 34.4 µM) | 7.07 µg/mL (≈ 17 µM) | 6.04 h | 13.5 µg/mL (≈ 32.3 µM) | 1.5 h | 8.22 h | 17410 ng/mL | Active | 292 h | 21.3 h | 1.16 h | 493.29 ug/hr.ml | Active | Active | Active | 3.82 µg/mL (≈ 9.17 µM) | Active | logD [16]: 0.92
